Most compounds without a hit are left out; they make up all but 3.5% or so of the library.
MrgX1 antag: human MrgX1 receptor antagonism, primary screen | Q96LB2 | MRGX1-HEK293 calcium flux, Fluo-4, BAM8-22 antagonism; hits give low values | B-score at 10 µM | 310,000 tested, 1.3% active;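 active = calcium-response B-score plate-corrected more than 3 library SD below zero, starting fluorescence within 5 deviations, no agonist response on first addition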;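 note: peak minus trough fluorescence over baseline after final BAM8-22 challenge near maximal dose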
Target sequence (Q96LB2 whole entry, looked up): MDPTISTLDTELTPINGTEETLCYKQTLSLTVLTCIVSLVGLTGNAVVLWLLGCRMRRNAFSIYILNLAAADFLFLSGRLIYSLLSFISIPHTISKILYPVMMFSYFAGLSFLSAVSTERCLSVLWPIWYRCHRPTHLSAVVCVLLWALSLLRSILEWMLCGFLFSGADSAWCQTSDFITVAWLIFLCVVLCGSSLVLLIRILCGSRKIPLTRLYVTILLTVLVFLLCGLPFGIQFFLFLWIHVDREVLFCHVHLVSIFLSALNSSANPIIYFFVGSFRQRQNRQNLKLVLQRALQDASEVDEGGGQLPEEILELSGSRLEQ
RGS4 inh: inhibitors of human RGS4 | HEK293 M3R/RGS4 inducible, Fluo-4 calcium flux; hits give high values; triggered by carbachol at its EC20 | P49798 | AID 463165 | B-score at 10 µM | 310,000 tested, 0.45% active;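 active = B-score, a plate-corrected calcium signal, over three deviations above library mean, with baseline fluorescence within five deviations of library mean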;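 note: RGS4 expression induced by doxycycline in cells with stable M3 receptor; B-score is computed from the integrated fluorescence ratio over baseline after carbachol; higher B-score means a larger calcium signal and so more RGS4 inhibition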
Target sequence (P49798 whole entry, looked up): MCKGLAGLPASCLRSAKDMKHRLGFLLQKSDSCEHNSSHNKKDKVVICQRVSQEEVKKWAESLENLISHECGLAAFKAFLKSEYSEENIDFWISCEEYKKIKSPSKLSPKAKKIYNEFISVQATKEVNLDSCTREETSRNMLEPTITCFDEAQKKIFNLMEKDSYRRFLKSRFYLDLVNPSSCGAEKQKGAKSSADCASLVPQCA
RGS4 act: RGS4 potentiation or activation. 310,000 tested, 0.92% active. B-score at 10 µM. HEK293 M3R/inducible RGS4, carbachol calcium flux Fluo4; hits give low values;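 active = B-score of the integrated calcium signal more than 4 SD below the library mean, with starting fluorescence not abnormally high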;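 note: negative B-score means reduced calcium response which marks RGS4 activation or potentiation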
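Test system: HEK293 cells with stable M3R and inducible RGS4; also added: carbachol at ECmax as muscarinic agonist stimulus; schedule: dye loading 30 min 37 °C, buffer rest 30 min RT; technique: kinetic calcium fluorescence imaging with Fluo4-AM dye, 2 µM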
MrgX1 ag: activates human MrgX1 receptor signaling | Q96LB2 | MrgX1-HEK293 cells, Fluo-4 calcium fluorescence, agonist mode; hits give high values | B-score at 10 µM | 310,000 tested, 0.44% active | AID 588627;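 active = calcium response B-score plate-corrected fluorescence ratio at least 3 library SD, with starting fluorescence B-score inside 5 SD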
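Test system: HEK293 cells stably expressing human MrgX1 receptor; amount: 15,000 cells per well; doses: compound delivered in addition one of three; times: overnight plating before 1 h dye loading; detection: Fluo-4 NW calcium-flux fluorescence, kinetic read; read-out basis: B-scored fluorescence response ratio; controls: positive and negative controls per plate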
MrgX1 PAM: allosterically activates human MrgX1 receptor signaling | Q96LB2 | MrgX1-HEK293, Fluo-4 calcium flux, FDSS; hits give high values | B-score at 10 µM | 310,000 tested, 0.63% active | AID 588675;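 active = plate-corrected calcium response at least 3 library SD above typical, normal starting fluorescence, not activating the receptor alone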;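 note: compound read alongside a low EC10 to EC30 dose of BAM8-22 agonist; peak minus trough fluorescence over baseline measured at the second addition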
* hit, by the source's call; i = inactive; . = no result shown.

SMILES	MrgX1 antag	RGS4 inh	RGS4 act	MrgX1 ag	MrgX1 PAM
CCOc1ccccc1NC(=O)CN(C)S(=O)(=O)c1cnc[nH]1	i	i	i	i	i
COc1ccc(NC(=O)CCCN2C(=O)C3CC=CCC3C2=O)cc1 (configuration not stated)	i	i	i	i	i
CC(Oc1ccc(Cl)cc1Cl)c1nc(-c2ccc(NC(=O)c3cccnc3)cc2)no1 (configuration not stated)	i	i	-7.86*	i	i
C=CCn1c(SCC(=O)Nc2ccc(OC)cc2)nc2c([nH]c3ccccc32)c1=O	i	i	i	i	i
CC(C)c1ccc(CNC(=O)C(=O)NCC2CCCO2)cc1 (configuration not stated)	i	i	i	i	i
COc1cc(C(C)=O)ccc1OCc1cc(C(=O)N2CCSCC2)no1	i	i	i	i	i
CC(=O)N(C)c1ccc(NC(=O)Nc2ccc(C)c(C)c2)cc1	i	i	-7.38*	i	i
CC1=CC(=Nc2c(C)n(C)n(-c3ccccc3)c2=O)C=C(C)C1=O	i	i	i	i	i
O=C(CS(=O)(=O)c1ccccc1)N1CCN(c2ccccc2)CC1	i	i	i	i	i
c1cncc(CNc2nc(-c3cccnc3)nc3ccccc23)c1	i	i	i	i	i
COc1ccc(OC)c(/C=C2\SC(=S)N(C(C(=O)O)c3ccccc3)C2=O)c1 (configuration not stated)	i	i	i	53.3*	i
CC(C)c1ccc2c(c1)CCC1C(C)(CN)CCCC21C (configuration not stated)	i	i	i	45.8*	i
COc1ccccc1NS(=O)(=O)c1cn(C)cn1	i	i	i	i	i
CCN1CCC2(CC1)N=C(c1ccc(F)cc1)C(=S)N2	i	i	-7.41*	i	i
O=C(O)CC(c1ccccc1)N1C(=O)c2ccccc2C1=O (configuration not stated)	i	i	i	i	i
CCN(CC)CCCNC(=O)c1cc2c(=O)n(CC)c3ccccc3c2s1	i	i	i	i	i
CC(C)(C)NC(=O)C(c1ccncc1)N(C(=O)Cn1nnc(-c2ccc(F)cc2)n1)c1ccc(F)cc1 (configuration not stated)	-5.61*	i	i	i	i
CCOc1ccc2nc(NCCNC(=O)C(C)C)c(C)cc2c1	i	i	-7.41*	i	i
CN(C)CCCNC(=O)/C(=C/c1ccc(-c2ccc([N+](=O)[O-])cc2)o1)NC(=O)c1ccccc1	-5.72*	i	i	i	i
Cc1sc2nc(CSC(C)C(=O)N(C)CC(=O)Nc3ccccc3C(F)(F)F)[nH]c(=O)c2c1C (configuration not stated)	i	i	-7.12*	i	i
COc1ccc(CN2CCCC(C(=O)c3cccc(C(F)(F)F)c3)C2)cc1O (configuration not stated)	i	i	-7.61*	i	i
COc1cccc(CN2CCCC(C(=O)c3ccc4c(c3)OCO4)C2)c1O (configuration not stated)	i	i	i	i	i
COc1cnn(-c2ccc(C)cc2)c(=O)c1SCc1ccccc1	i	i	i	30.3*	i
CCCCCCCCCCCCCCCC[n+]1cccc(C(=O)N(CC)CC)c1	i	i	-9.91*	i	i
Brc1ccc(C=Nc2ccc3c(c2)OCCOCCOCCO3)s1	i	i	i	i	i
SMILES	MrgX1 antag	RGS4 inh	RGS4 act	MrgX1 ag	MrgX1 PAM
CCc1noc(C)c1C(=O)N1CCCC(CCC(=O)NCc2cccc(OC)c2)C1 (configuration not stated)	-6.47*	i	i	i	i
COc1ccc(NC(=O)CC2C(=O)N(c3ccc(Cl)cc3)C(=S)N2NC(=O)c2cccc(F)c2)cc1 (configuration not stated)	i	i	i	i	i
CCOc1ccc2nc(NCCNC(=O)C3CC3)c(C)cc2c1	i	i	i	i	i
COc1ccccc1N1C(=N)S/C(=C\c2ccc(-c3ccccc3C(=O)O)o2)C1=O	i	i	i	i	11.3*
C/C(=N\NC(=O)c1cccc(Cl)c1)C1C(=O)c2ccccc2C1=O	i	i	i	i	18.2*
O=C(Oc1cccc2cccnc12)c1cccc(N2C(=O)C3C4CCC(C4)C3C2=O)c1 (configuration not stated)	i	5.97*	i	i	i
C#CCOCCOCCOCCNc1nc(N2CCOCC2)nc(N2CCN(C(=O)CCCCCCCCCCNC(=O)[C@H]([C@@H](C)CC)n3cc(CCCCN=C(N)N)nn3)CC2)n1	i	.	.	i	i
CC(C)=CCC/C(C)=C/COc1ccc2ccc(=O)oc2c1	i	i	i	i	i
N=C1S/C(=C\c2ccc(-c3ccccc3C(=O)O)o2)C(=O)N1c1ccc2c(c1)OCO2	.	i	i	.	.
CC(=O)/C(=N\Nc1ccccc1)Sc1cccc2cccnc12	-4.74*	i	i	i	i
COc1ccc(CCNC(=O)Cn2nnc3ccccc3c2=O)cc1	i	i	i	i	i
CCn1c(/C=C/c2cc[n+](C)cc2)nc2ccccc21	-5.92*	i	i	i	i
CCN(CC)c1ccc(/C=C2\C(=N)N3N=C(CC(=O)N4CCOCC4)SC3=NC2=O)cc1	i	i	i	28.3*	i
Cc1ccccc1OCC(=O)Nc1ccc(C)c(S(=O)(=O)N2CCCCCC2)c1	i	i	i	i	i
CCC1C(=O)C(CC)C(c2ccccc2)NC1c1ccccc1 (configuration not stated)	i	i	i	i	i
COc1ccc(/C(C)=N/NC(=O)c2ccccc2OCc2ccccc2)c(OC)c1	i	i	i	i	i
CCOc1ccc(-c2cc(N3C(=O)Nc4ccccc4N3O)n[nH]2)cc1	-6.69*	i	i	i	i
COC(=O)c1ccc(NC(=O)Nc2ccc([N+](=O)[O-])cc2)cc1	-7.65*	i	i	i	i
COc1ccc(N=C2NC(=O)CS2)c([N+](=O)[O-])c1	i	i	i	i	i
